ChEMBL document CHEMBL2086304, “Synthesis and in vitro antimycobacterial and isocitrate lyase inhibition properties of novel 2-methoxy-2'-hydroxybenzanilides, their thioxo analogues and benzoxazoles” (Eur J Med Chem, 2012)
Converted amounts (≈) assume the structure as drawn.

What was measured:
Mycobacterium kansasii [1] = test: Antimycobacterial activity against isoniazid resistance Mycobacterium kansasii 225/80 after 7 days by micromethod; assay type: functional; settings: 225/80, 168 h
[2] = tested on: Mycobacterium tuberculosis; test: Antimycobacterial activity against Mycobacterium tuberculosis 331/88 after 21 days by micromethod; assay type: functional; settings: 331/88, 504 h
Outline: (§1)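 Inocula: M. tuberculosis My 331/88 at 10^-3 dilution, M. avium My 330/88 at 10^-5, M. kansasii My 235/80 and clinical isolate 6509/96 at 10^-4. Compounds added in DMSO at 1000 down to 0.5 (twofold series). Read at 14 and 21 days, plus 7 days for M. kansasii. MIC taken as lowest concentration inhibiting growth.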

Mycobacterium avium [3] = test: Antimycobacterial activity against isoniazid resistance Mycobacterium avium 330/88 after 14 days by micromethod; assay type: functional; settings: 330/88, 336 h; outline: as §1
[4] = tested on: Mycobacterium tuberculosis; test: Antimycobacterial activity against Mycobacterium tuberculosis 331/88 after 14 days by micromethod; assay type: functional; settings: 331/88, 336 h; outline: as §1
[5] = Selectivity index, ratio of IC50 for human HepG2 cells to MIC for Mycobacterium tuberculosis 331/88 after 14 days; assay type: functional
Outline: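 Cytotoxicity in Hep G2 cells (passage 12), 10,000 cells/well, in MEM with 10% FBS, 1% glutamine and 1% nonessential amino acids. Cells preincubated 24 h, 37 °C, 5% CO2. Compounds in DMSO at eight concentrations in quadruplicate, 24 h. MTS-type reagent added for 1.5 h, A490 read, IC50 taken at 50% viability. SI = this IC50 over the 14-day M. tuberculosis MIC.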

HepG2 = test: Cytotoxicity against human HepG2 cells after 24 hrs by CellTiter-96 cell viability assay; assay type: functional, cell-based; settings: HepG2, 24 h
Outline: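 Hep G2 human hepatic cells (passage 12), 10,000 per well, grown 24 h at 37 °C, 5% CO2 in MEM with 1% glutamine, 10% FBS and 1% nonessential amino acids. Compounds in DMSO at eight increasing concentrations, quadruplicate, 24 h at 37 °C. Kit reagent added, 1.5 h at 37 °C, absorbance 490 nm. IC50 is the concentration reducing viability to 50% of control.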

Mycobacterium kansasii [6] = test: Antimycobacterial activity against Mycobacterium kansasii 6509/96 clinical isolate after 7 days by micromethod; assay type: functional; settings: 6509/96, 168 h; outline: as §1
Mycobacterium kansasii [7] = test: Antimycobacterial activity against Mycobacterium kansasii 6509/96 clinical isolate after 14 days by micromethod; assay type: functional; settings: 6509/96, 336 h; outline: as §1
[8] = molecular target: T1, Isocitrate lyase (Mycobacterium tuberculosis) (UniProt P9WKK7); test: Inhibition of Mycobacterium tuberculosis H37Rv isocitrate lyase expressed in Escherichia coli HB101 at 10 umol/L
T1 sequence (whole entry): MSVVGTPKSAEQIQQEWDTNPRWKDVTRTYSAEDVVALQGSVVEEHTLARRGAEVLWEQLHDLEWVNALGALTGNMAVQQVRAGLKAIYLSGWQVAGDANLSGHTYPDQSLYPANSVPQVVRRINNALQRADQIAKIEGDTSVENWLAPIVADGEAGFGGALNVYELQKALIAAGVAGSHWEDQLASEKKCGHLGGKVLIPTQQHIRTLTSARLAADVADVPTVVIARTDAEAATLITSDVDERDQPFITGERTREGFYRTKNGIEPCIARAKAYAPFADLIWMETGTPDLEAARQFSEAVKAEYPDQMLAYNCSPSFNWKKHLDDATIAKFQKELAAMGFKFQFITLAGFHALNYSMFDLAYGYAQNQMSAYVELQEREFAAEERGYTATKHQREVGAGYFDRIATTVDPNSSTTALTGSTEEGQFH
Outline: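 Isocitrate lyase assayed per Dixon–Kornberg in 96-well format. Buffer: 50 mmol/L KH2PO4, 4 mmol/L MgCl2, 4 mmol/L phenylhydrazine, 12 mmol/L cysteine, pH 7.0. Glyoxylate phenylhydrazone read at 324 nm. Compounds added in DMSO, with DMSO-alone inhibition subtracted.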

Mycobacterium avium [9] = test: Antimycobacterial activity against isoniazid resistance Mycobacterium avium 330/88 after 21 days by micromethod; assay type: functional; settings: 330/88, 504 h; outline: as §1
Mycobacterium kansasii [10] = test: Antimycobacterial activity against isoniazid resistance Mycobacterium kansasii 225/80 after 21 days by micromethod; assay type: functional; settings: 225/80, 504 h
Mycobacterium kansasii [11] = test: Antimycobacterial activity against isoniazid resistance Mycobacterium kansasii 225/80 after 14 days by micromethod; assay type: functional; settings: 225/80, 336 h
Mycobacterium kansasii [12] = test: Antimycobacterial activity against Mycobacterium kansasii 6509/96 clinical isolate after 21 days by micromethod; assay type: functional; settings: 6509/96, 504 h; outline: as §1

COc1cc(Cl)ccc1C(=O)Nc1cc(Br)ccc1O
MIC (Mycobacterium kansasii [1]): 62.5 µM (≈ 22.3 µg/mL)
MIC [2]: 125 µM (≈ 44.6 µg/mL)
MIC (Mycobacterium avium [3]): 62.5 µM (≈ 22.3 µg/mL)
MIC [4]: 125 µM (≈ 44.6 µg/mL)
Selectivity Index [5]: 0.05
IC50 (HepG2): 5.63 µM
MIC (Mycobacterium kansasii [6]): 62.5 µM (≈ 22.3 µg/mL)
MIC (Mycobacterium kansasii [7]): 62.5 µM (≈ 22.3 µg/mL)
inhibition [8]: 0%
MIC (Mycobacterium avium [9]): 62.5 µM (≈ 22.3 µg/mL)
MIC (Mycobacterium kansasii [10]): 62.5 µM (≈ 22.3 µg/mL)
MIC (Mycobacterium kansasii [11]): 62.5 µM (≈ 22.3 µg/mL)
MIC (Mycobacterium kansasii [12]): 62.5 µM (≈ 22.3 µg/mL)

COc1cc(Cl)ccc1C(=O)Nc1cc(C(F)(F)F)ccc1O
MIC (Mycobacterium kansasii [1]): 250 µM (≈ 86.4 µg/mL)
MIC [2]: 250 µM (≈ 86.4 µg/mL)
MIC (Mycobacterium avium [3]): 250 µM (≈ 86.4 µg/mL)
MIC [4]: 250 µM (≈ 86.4 µg/mL)
Selectivity Index [5]: 0.1
IC50 (HepG2): 25.4 µM
MIC (Mycobacterium kansasii [6]): 250 µM (≈ 86.4 µg/mL)
MIC (Mycobacterium kansasii [7]): 250 µM (≈ 86.4 µg/mL)
inhibition [8]: 0%
MIC (Mycobacterium avium [9]): 250 µM (≈ 86.4 µg/mL)
MIC (Mycobacterium kansasii [10]): 250 µM (≈ 86.4 µg/mL)
MIC (Mycobacterium kansasii [11]): 250 µM (≈ 86.4 µg/mL)
MIC (Mycobacterium kansasii [12]): 250 µM (≈ 86.4 µg/mL)

COc1cc(Cl)ccc1C(=O)Nc1cc(Cl)c(Cl)cc1O
MIC (Mycobacterium kansasii [1]): 500 µM (≈ 173 µg/mL)
MIC [2]: 500 µM (≈ 173 µg/mL)
MIC (Mycobacterium avium [3]): > 1000 µM
MIC [4]: 500 µM (≈ 173 µg/mL)
Selectivity Index [5]: 0.02
IC50 (HepG2): 11.5 µM
MIC (Mycobacterium kansasii [6]): 250 µM (≈ 86.6 µg/mL)
MIC (Mycobacterium kansasii [7]): 250 µM (≈ 86.6 µg/mL)
inhibition [8]: 0%
MIC (Mycobacterium avium [9]): > 1000 µM
MIC (Mycobacterium kansasii [10]): 500 µM (≈ 173 µg/mL)
MIC (Mycobacterium kansasii [11]): 500 µM (≈ 173 µg/mL)
MIC (Mycobacterium kansasii [12]): 250 µM (≈ 86.6 µg/mL)

COc1ccc(Cl)cc1C(=S)Nc1cc(Br)ccc1O
MIC (Mycobacterium kansasii [1]): 8 µM (≈ 2.98 µg/mL)
MIC [2]: 32 µM (≈ 11.9 µg/mL)
MIC (Mycobacterium avium [3]): 32 µM (≈ 11.9 µg/mL)
MIC [4]: 16 µM (≈ 5.96 µg/mL)
Selectivity Index [5]: 0.55
IC50 (HepG2): 8.74 µM
MIC (Mycobacterium kansasii [6]): 16 µM (≈ 5.96 µg/mL)
MIC (Mycobacterium kansasii [7]): 16 µM (≈ 5.96 µg/mL)
inhibition [8]: 8%
MIC (Mycobacterium avium [9]): 32 µM (≈ 11.9 µg/mL)
MIC (Mycobacterium kansasii [10]): 16 µM (≈ 5.96 µg/mL)
MIC (Mycobacterium kansasii [11]): 16 µM (≈ 5.96 µg/mL)
MIC (Mycobacterium kansasii [12]): 32 µM (≈ 11.9 µg/mL)

COc1ccc(Cl)cc1C(=O)Nc1cc(Cl)c(Cl)cc1O
MIC (Mycobacterium kansasii [1]): 125 µM (≈ 43.3 µg/mL)
MIC [2]: 125 µM (≈ 43.3 µg/mL)
MIC (Mycobacterium avium [3]): 125 µM (≈ 43.3 µg/mL)
MIC [4]: 125 µM (≈ 43.3 µg/mL)
Selectivity Index [5]: 0.02
IC50 (HepG2): 2.98 µM
MIC (Mycobacterium kansasii [6]): 125 µM (≈ 43.3 µg/mL)
MIC (Mycobacterium kansasii [7]): 125 µM (≈ 43.3 µg/mL)
inhibition [8]: 7%
MIC (Mycobacterium avium [9]): 125 µM (≈ 43.3 µg/mL)
MIC (Mycobacterium kansasii [10]): 125 µM (≈ 43.3 µg/mL)
MIC (Mycobacterium kansasii [11]): 125 µM (≈ 43.3 µg/mL)
MIC (Mycobacterium kansasii [12]): 125 µM (≈ 43.3 µg/mL)

COc1cc(Cl)ccc1C(=S)Nc1cc(C(F)(F)F)ccc1O
MIC (Mycobacterium kansasii [1]): 32 µM (≈ 11.6 µg/mL)
MIC [2]: 62.5 µM (≈ 22.6 µg/mL)
MIC (Mycobacterium avium [3]): 32 µM (≈ 11.6 µg/mL)
MIC [4]: 32 µM (≈ 11.6 µg/mL)
Selectivity Index [5]: 0.18
IC50 (HepG2): 5.74 µM
MIC (Mycobacterium kansasii [6]): 32 µM (≈ 11.6 µg/mL)
MIC (Mycobacterium kansasii [7]): 62.5 µM (≈ 22.6 µg/mL)
inhibition [8]: 0%
MIC (Mycobacterium avium [9]): 62.5 µM (≈ 22.6 µg/mL)
MIC (Mycobacterium kansasii [10]): 125 µM (≈ 45.2 µg/mL)
MIC (Mycobacterium kansasii [11]): 62.5 µM (≈ 22.6 µg/mL)
MIC (Mycobacterium kansasii [12]): 125 µM (≈ 45.2 µg/mL)

COc1ccc(Cl)cc1C(=S)Nc1cc(Cl)c(Cl)cc1O
MIC (Mycobacterium kansasii [1]): 32 µM (≈ 11.6 µg/mL)
MIC [2]: 32 µM (≈ 11.6 µg/mL)
MIC (Mycobacterium avium [3]): 62.5 µM (≈ 22.7 µg/mL)
MIC [4]: 16 µM (≈ 5.8 µg/mL)
Selectivity Index [5]: 0.23
IC50 (HepG2): 3.72 µM
MIC (Mycobacterium kansasii [6]): 16 µM (≈ 5.8 µg/mL)
MIC (Mycobacterium kansasii [7]): 32 µM (≈ 11.6 µg/mL)
inhibition [8]: 9%
MIC (Mycobacterium avium [9]): 62.5 µM (≈ 22.7 µg/mL)
MIC (Mycobacterium kansasii [10]): 62.5 µM (≈ 22.7 µg/mL)
MIC (Mycobacterium kansasii [11]): 62.5 µM (≈ 22.7 µg/mL)
MIC (Mycobacterium kansasii [12]): 62.5 µM (≈ 22.7 µg/mL)

COc1ccc(Cl)cc1C(=O)Nc1cc(Br)ccc1O
MIC (Mycobacterium kansasii [1]): 4 µM (≈ 1.43 µg/mL)
MIC [2]: 8 µM (≈ 2.85 µg/mL)
MIC (Mycobacterium avium [3]): 62.5 µM (≈ 22.3 µg/mL)
MIC [4]: 8 µM (≈ 2.85 µg/mL)
Selectivity Index [5]: 0.51
IC50 (HepG2): 4.09 µM
MIC (Mycobacterium kansasii [6]): 4 µM (≈ 1.43 µg/mL)
MIC (Mycobacterium kansasii [7]): 8 µM (≈ 2.85 µg/mL)
inhibition [8]: 0%
MIC (Mycobacterium avium [9]): 62.5 µM (≈ 22.3 µg/mL)
MIC (Mycobacterium kansasii [10]): 8 µM (≈ 2.85 µg/mL)
MIC (Mycobacterium kansasii [11]): 8 µM (≈ 2.85 µg/mL)
MIC (Mycobacterium kansasii [12]): 8 µM (≈ 2.85 µg/mL)

COc1ccc(Cl)cc1C(=S)Nc1ccc(Br)cc1O
MIC (Mycobacterium kansasii [1]): 16 µM (≈ 5.96 µg/mL)
MIC [2]: 32 µM (≈ 11.9 µg/mL)
MIC (Mycobacterium avium [3]): 62.5 µM (≈ 23.3 µg/mL)
MIC [4]: 32 µM (≈ 11.9 µg/mL)
Selectivity Index [5]: 0.24
IC50 (HepG2): 7.6 µM
MIC (Mycobacterium kansasii [6]): 16 µM (≈ 5.96 µg/mL)
MIC (Mycobacterium kansasii [7]): 32 µM (≈ 11.9 µg/mL)
inhibition [8]: 7%
MIC (Mycobacterium avium [9]): 125 µM (≈ 46.6 µg/mL)
MIC (Mycobacterium kansasii [10]): 62.5 µM (≈ 23.3 µg/mL)
MIC (Mycobacterium kansasii [11]): 32 µM (≈ 11.9 µg/mL)
MIC (Mycobacterium kansasii [12]): 32 µM (≈ 11.9 µg/mL)

COc1ccc(Cl)cc1C(=O)Nc1ccc(Cl)cc1O
MIC (Mycobacterium kansasii [1]): 16 µM (≈ 4.99 µg/mL)
MIC [2]: 4 µM (≈ 1.25 µg/mL)
MIC (Mycobacterium avium [3]): 62.5 µM (≈ 19.5 µg/mL)
MIC [4]: 4 µM (≈ 1.25 µg/mL)
Selectivity Index [5]: 12.83
IC50 (HepG2): 51.3 µM
MIC (Mycobacterium kansasii [6]): 8 µM (≈ 2.5 µg/mL)
MIC (Mycobacterium kansasii [7]): 16 µM (≈ 4.99 µg/mL)
inhibition [8]: 10%
MIC (Mycobacterium avium [9]): 250 µM (≈ 78 µg/mL)
MIC (Mycobacterium kansasii [10]): 62.5 µM (≈ 19.5 µg/mL)
MIC (Mycobacterium kansasii [11]): 32 µM (≈ 9.99 µg/mL)
MIC (Mycobacterium kansasii [12]): 16 µM (≈ 4.99 µg/mL)
